Laboratory results as given in ChEMBL document CHEMBL1156112, “Discovery of 3-(1H-indol-3-yl)-4-[2-(4-methylpiperazin-1-yl)quinazolin-4-yl]pyrrole-2,5-dione (AEB071), a potent and selective inhibitor of protein kinase C isotypes” (J Med Chem, 2009).

How the values were obtained:
[1] = target: Protein kinase C beta type (Homo sapiens, UniProt P05771); assay: Inhibition of PKCbeta1 by SPA
[2] = target: Protein kinase C delta type (Homo sapiens, UniProt Q05655); assay: Inhibition of PKCdelta by SPA
[3] = Clearance in Lewis rat at 5 mg/kg, iv; type: ADME, organism-based; design: dose 5 mg/kg, route intravenous; conditions: in vivo
Procedure, shortened: (§1)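 Rats dosed either 5 mg/kg iv in 75% saline (0.9%)-25% PEG400 or 20 mg/kg po in 75% water-25% PEG400. OFA or Lewis rats were used depending on the compound. Values are averages of three animals. AUC is extrapolated to infinity. Oral bioavailability (F) comes from the po and iv exposures.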

[4] = target: Protein kinase C eta type (Homo sapiens, UniProt P24723); assay: Inhibition of PKCeta by SPA
[5] = AUC (0 to infinity) in Lewis rat at 5 mg/kg, iv; type: ADME, organism-based; design: time infinity, dose 5 mg/kg, route intravenous; conditions: plasma; procedure, shortened: as §1
[6] = target: T1, Protein kinase C epsilon type (Homo sapiens, UniProt Q02156); assay: Inhibition of PKCepsilon by SPA
T1 sequence (Q02156 whole entry): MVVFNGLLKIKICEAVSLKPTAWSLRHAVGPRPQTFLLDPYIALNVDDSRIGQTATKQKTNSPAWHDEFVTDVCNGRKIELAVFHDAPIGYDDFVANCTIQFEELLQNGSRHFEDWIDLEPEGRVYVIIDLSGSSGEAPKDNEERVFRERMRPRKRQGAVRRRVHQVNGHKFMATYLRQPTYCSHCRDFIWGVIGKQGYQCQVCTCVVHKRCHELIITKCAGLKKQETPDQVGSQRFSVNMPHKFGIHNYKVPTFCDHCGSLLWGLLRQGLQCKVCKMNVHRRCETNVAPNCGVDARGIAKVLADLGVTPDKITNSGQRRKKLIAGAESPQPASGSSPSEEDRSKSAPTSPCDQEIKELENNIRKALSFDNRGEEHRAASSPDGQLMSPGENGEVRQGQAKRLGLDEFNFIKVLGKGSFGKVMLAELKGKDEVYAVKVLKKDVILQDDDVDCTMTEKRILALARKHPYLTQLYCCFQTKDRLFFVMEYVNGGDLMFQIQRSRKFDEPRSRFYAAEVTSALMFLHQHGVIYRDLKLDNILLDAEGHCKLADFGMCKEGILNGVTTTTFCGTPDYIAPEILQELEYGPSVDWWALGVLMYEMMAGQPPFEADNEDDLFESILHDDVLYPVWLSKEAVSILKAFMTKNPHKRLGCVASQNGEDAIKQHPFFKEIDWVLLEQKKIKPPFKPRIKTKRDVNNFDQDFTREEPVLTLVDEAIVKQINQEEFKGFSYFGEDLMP

[7] = AUC (0 to infinity) in Lewis rat at 20 mg/kg, po; type: ADME, organism-based; design: time infinity, dose 20 mg/kg, route oral; conditions: plasma; procedure, shortened: as §1
[8] = Tmax in Lewis rat at 20 mg/kg, po; type: ADME, organism-based; design: dose 20 mg/kg, route oral; conditions: in vivo; procedure, shortened: as §1
[9] = Volume of distribution at steady state in Lewis rat at 5 mg/kg, iv; type: ADME, organism-based; design: dose 5 mg/kg, route intravenous; conditions: in vivo, read-out: Vdss; procedure, shortened: as §1
[10] = Elimination half life in Lewis rat at 5 mg/kg, iv; type: ADME, organism-based; design: dose 5 mg/kg, route intravenous; conditions: in vivo, read-out: beta t1/2 (converted); procedure, shortened: as §1
[11] = target: Protein kinase C theta type (Homo sapiens, UniProt Q04759); assay: Inhibition of PKCtheta by SPA
[12] = target: Protein kinase C alpha type (Homo sapiens, UniProt P17252); assay: Inhibition of PKCalpha by SPA
[13] = Cmax in Lewis rat at 20 mg/kg, po; type: ADME, organism-based; design: dose 20 mg/kg, route oral; conditions: in vivo; procedure, shortened: as §1
cells = conditions: Homo sapiens, Jurkat
[14] = Oral bioavailability in Lewis rat at 20 mg/kg, po; type: ADME, organism-based; conditions: in vivo; procedure, shortened: as §1
[15] = Clearance in OFA rat at 5 mg/kg, iv; type: ADME, organism-based; design: dose 5 mg/kg, route intravenous; conditions: in vivo; procedure, shortened: as §1
[16] = AUC (0 to infinity) in OFA rat at 20 mg/kg, po; type: ADME, organism-based; design: dose 20 mg/kg, route oral, time infinity; conditions: plasma; procedure, shortened: as §1
[17] = Cmax in OFA rat at 20 mg/kg, po; type: ADME, organism-based; design: dose 20 mg/kg, route oral; conditions: in vivo; procedure, shortened: as §1
[18] = AUC (0 to infinity) in OFA rat at 5 mg/kg, iv; type: ADME, organism-based; design: time infinity, dose 5 mg/kg, route intravenous; conditions: plasma; procedure, shortened: as §1
[19] = Volume of distribution at steady state in OFA rat at 5 mg/kg, iv; type: ADME, organism-based; design: dose 5 mg/kg, route intravenous; conditions: in vivo, read-out: Vdss; procedure, shortened: as §1
[20] = Tmax in OFA rat at 20 mg/kg, po; type: ADME, organism-based; design: dose 20 mg/kg, route oral; conditions: in vivo; procedure, shortened: as §1
[21] = Elimination half life in OFA rat at 5 mg/kg, iv; type: ADME, organism-based; design: dose 5 mg/kg, route intravenous; conditions: in vivo, read-out: beta t1/2 (converted); procedure, shortened: as §1
[22] = Oral bioavailability in OFA rat at 20 mg/kg, po; type: ADME, organism-based; conditions: in vivo; procedure, shortened: as §1

Protein kinase C theta type, sequence (Q04759 whole entry): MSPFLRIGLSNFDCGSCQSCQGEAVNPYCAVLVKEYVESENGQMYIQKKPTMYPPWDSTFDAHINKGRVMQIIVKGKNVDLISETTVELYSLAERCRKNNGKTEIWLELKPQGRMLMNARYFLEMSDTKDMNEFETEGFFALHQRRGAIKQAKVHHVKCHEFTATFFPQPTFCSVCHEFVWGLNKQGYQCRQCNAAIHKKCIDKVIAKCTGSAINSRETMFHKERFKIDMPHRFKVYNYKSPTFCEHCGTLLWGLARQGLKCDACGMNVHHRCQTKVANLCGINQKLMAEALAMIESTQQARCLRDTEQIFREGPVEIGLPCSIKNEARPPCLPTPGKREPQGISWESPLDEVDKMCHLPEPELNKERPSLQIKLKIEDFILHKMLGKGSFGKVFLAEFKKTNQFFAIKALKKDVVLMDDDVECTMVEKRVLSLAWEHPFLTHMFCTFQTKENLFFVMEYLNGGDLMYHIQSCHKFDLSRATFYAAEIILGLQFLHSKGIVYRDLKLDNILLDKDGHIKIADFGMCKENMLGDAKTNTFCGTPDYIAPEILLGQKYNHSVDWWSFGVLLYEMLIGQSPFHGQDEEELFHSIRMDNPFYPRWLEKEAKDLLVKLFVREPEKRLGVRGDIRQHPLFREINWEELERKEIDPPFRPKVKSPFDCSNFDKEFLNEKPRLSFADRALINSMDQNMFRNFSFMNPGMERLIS
Protein kinase C delta type, sequence (Q05655 whole entry): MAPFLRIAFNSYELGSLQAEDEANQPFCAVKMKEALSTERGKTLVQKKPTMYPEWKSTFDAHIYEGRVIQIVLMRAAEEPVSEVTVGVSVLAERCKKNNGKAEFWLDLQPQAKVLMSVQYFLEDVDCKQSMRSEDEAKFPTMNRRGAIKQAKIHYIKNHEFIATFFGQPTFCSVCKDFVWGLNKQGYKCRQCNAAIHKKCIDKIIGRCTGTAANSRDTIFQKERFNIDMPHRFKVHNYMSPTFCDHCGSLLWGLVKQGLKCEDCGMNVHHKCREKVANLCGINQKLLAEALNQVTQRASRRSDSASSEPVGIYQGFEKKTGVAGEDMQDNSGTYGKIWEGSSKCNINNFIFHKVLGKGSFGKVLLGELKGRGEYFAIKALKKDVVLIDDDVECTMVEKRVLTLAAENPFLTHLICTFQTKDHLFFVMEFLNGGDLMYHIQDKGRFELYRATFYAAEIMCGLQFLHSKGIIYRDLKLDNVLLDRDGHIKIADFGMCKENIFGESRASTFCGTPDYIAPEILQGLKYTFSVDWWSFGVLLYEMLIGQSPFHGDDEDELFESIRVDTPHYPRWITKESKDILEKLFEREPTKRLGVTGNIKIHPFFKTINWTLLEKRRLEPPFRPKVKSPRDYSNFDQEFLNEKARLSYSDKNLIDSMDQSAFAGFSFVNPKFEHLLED
Protein kinase C eta type, sequence (P24723 whole entry): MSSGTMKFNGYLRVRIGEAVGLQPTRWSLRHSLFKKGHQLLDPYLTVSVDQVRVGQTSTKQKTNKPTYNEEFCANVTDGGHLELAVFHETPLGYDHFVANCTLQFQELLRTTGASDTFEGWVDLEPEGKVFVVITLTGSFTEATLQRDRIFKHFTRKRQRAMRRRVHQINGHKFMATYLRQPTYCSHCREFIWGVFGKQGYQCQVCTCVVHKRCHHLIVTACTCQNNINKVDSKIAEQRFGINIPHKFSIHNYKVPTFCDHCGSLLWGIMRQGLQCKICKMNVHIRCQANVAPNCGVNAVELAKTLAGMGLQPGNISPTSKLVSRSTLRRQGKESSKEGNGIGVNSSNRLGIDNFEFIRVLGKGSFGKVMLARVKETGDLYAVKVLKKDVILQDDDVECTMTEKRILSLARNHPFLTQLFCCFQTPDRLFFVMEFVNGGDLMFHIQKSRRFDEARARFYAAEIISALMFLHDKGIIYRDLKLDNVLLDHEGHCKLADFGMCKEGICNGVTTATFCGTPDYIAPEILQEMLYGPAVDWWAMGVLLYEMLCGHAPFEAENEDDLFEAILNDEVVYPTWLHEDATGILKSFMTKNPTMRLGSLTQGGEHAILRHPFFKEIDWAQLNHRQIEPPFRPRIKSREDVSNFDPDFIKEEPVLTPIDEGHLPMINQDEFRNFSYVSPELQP
Protein kinase C beta type, sequence (P05771 whole entry): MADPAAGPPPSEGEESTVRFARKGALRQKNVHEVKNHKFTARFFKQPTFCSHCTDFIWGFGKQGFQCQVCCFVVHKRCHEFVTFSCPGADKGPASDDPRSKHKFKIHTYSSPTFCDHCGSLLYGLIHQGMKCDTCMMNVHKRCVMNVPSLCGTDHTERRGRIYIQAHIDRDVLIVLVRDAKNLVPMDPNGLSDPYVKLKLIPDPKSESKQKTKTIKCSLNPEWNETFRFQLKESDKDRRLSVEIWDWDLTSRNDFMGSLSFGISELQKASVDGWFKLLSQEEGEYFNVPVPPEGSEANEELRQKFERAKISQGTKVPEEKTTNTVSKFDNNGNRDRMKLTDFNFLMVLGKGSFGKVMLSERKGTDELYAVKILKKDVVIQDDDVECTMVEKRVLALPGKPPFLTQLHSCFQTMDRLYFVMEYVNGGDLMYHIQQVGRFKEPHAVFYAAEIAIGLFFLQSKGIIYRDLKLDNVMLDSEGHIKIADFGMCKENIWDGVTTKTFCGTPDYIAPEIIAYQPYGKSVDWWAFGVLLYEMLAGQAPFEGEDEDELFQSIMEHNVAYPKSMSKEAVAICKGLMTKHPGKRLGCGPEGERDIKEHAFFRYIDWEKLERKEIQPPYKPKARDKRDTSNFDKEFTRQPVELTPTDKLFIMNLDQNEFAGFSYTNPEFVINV

Row | IC50 [1] [nM] | IC50 [2] [nM] | IC50 [4] [nM] | IC50 [6] [nM] | IC50 [11] [nM] | IC50 [12] [nM] | IC50 (cells) [nM] | SMILES | other results
1 | 1.8 | 7.3 | 25 | 19 | 4.8 | 0.9 | 50 | CN1CCN(c2cc(C3=C(c4c[nH]c5ccccc45)C(=O)NC3=O)c3ccccc3c2)CC1 | clearance [3]: 19.3 mL/min/kg; AUC(0-inf) [5]: 4320 ng·h/mL; AUC(0-inf) [7]: 1990 ng·h/mL; Tmax [8]: 2 h; Vd [9]: 12 L/kg; half-life [10]: 4.5 h; Cmax [13]: 242 ng/mL; bioavailability [14]: 12%
2 | 2.1 | 4.4 | 11 | 5.5 | 3.3 | 2.2 | 69 | CN(C)CCOc1cc(C2=C(c3c[nH]c4ccccc34)C(=O)NC2=O)c2ccccc2c1 | clearance [15]: 30.9 mL/min/kg; AUC(0-inf) [16]: 154 ng·h/mL; Cmax [17]: 16.2 ng/mL; AUC(0-inf) [18]: 2690 ng·h/mL; Vd [19]: 48.2 L/kg; Tmax [20]: 0.5 h; half-life [21]: 20.6 h; bioavailability [22]: 1%
3 | 58 | 47 | 47 | 29 | 52 | 15 | 668 | CN(C)CCOc1cccc(C2=C(c3c[nH]c4ccccc34)C(=O)NC2=O)c1 | –
4 | 1270 | 794 | 2540 | 1820 | 1380 | 1500 | > 3700 | O=C1NC(=O)C(c2c[nH]c3ccccc23)=C1c1nc(N2CCOCC2)nc2ccccc12 | –
5 | 47 | 183 | 293 | 285 | 255 | 73 | – | CN(C)CCCn1cc(C2=C(c3csc4ccccc34)C(=O)NC2=O)c2ccccc21 | –
